Assay results reported in ChEMBL document CHEMBL5058577, “EUbOPEN Chemogenomics Library 2 (Multiplex)” (2022).

Tested on: U2OS
Assay: Multiplex assay against U2OS
Assay type: toxicity, cell-based
Settings: human
How it was run: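 Phenotypes for tubulin, mitochondrial mass and membrane permeability are expressed as per cents of healthy-nucleus cells. Cells were stained live at seeding with Hoechst33342, BioTracker Green Microtubule Cytoskeleton Dye, MitoTracker Red and Annexin V Alexa Fluor 680, then imaged after compound addition on a CQ1 microscope at 37°C and 5% CO2. Machine-learning gating in CellPathfinder separated Hoechst high-intensity objects from normal cells, divided normal cells by nuclear state (healthy, pyknosed, fragmented) and divided pyknosed cells into mitotic or apoptotic.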

[1] = 12 h, 1 µM, compound concentration 1 uM, replicate 1
[2] = 12 h, 1 µM, compound concentration 1 uM, replicate 2
[3] = 12 h, 10 µM, compound concentration 10 uM, replicate 1
[4] = 12 h, 10 µM, compound concentration 10 uM, replicate 2
[5] = 24 h, 1 µM, compound concentration 1 uM, replicate 1
[6] = 24 h, 1 µM, compound concentration 1 uM, replicate 2
[7] = 24 h, 10 µM, compound concentration 10 uM, replicate 1
[8] = 24 h, 10 µM, compound concentration 10 uM, replicate 2
[9] = 48 h, 1 µM, compound concentration 1 uM, replicate 1
[10] = 48 h, 1 µM, compound concentration 1 uM, replicate 2
[11] = 48 h, 10 µM, compound concentration 10 uM, replicate 1
[12] = 48 h, 10 µM, compound concentration 10 uM, replicate 2

SMILES: CCCn1c(=O)c2[nH]c(C3CCCC3)nc2n(CCC)c1=O [1,3-DIPROPYL-8-CYCLOPENTYLXANTHINE [DPCPX]]
- Population Apoptotic (%) [1]: 87%
- Population Fragmented Nuclei (%) [1]: 25%
- Population Healthy Nuclei (%) [1]: 64%
- Population Hoechst High Intensity Objects (%) [1]: 1%
- Population Membrane Permeable-Phenotype (%) [1]: 1%
- Population Mitochondria Different-Phenotype (%) [1]: 3%
- Population Mitotic Cells (%) [1]: 12%
- Population Normal (%) [1]: 98%
- Population Pyknosed Nuclei (%) [1]: 9%
- Population Tubulin-Different-Phenotype (%) [1]: 1%
- Total Cell Count [1]: 250
- Population Apoptotic (%) [2]: 93%
- Population Fragmented Nuclei (%) [2]: 15%
- Population Healthy Nuclei (%) [2]: 72%
- Population Hoechst High Intensity Objects (%) [2]: 0%
- Population Membrane Permeable-Phenotype (%) [2]: 7%
- Population Mitochondria Different-Phenotype (%) [2]: 4%
- Population Mitotic Cells (%) [2]: 6%
- Population Normal (%) [2]: 100%
- Population Pyknosed Nuclei (%) [2]: 12%
- Population Tubulin-Different-Phenotype (%) [2]: 5%
- Total Cell Count [2]: 125
- Population Apoptotic (%) [3]: 68%
- Population Fragmented Nuclei (%) [3]: 30%
- Population Healthy Nuclei (%) [3]: 60%
- Population Hoechst High Intensity Objects (%) [3]: 2%
- Population Membrane Permeable-Phenotype (%) [3]: 5%
- Population Mitochondria Different-Phenotype (%) [3]: 1%
- Population Mitotic Cells (%) [3]: 31%
- Population Normal (%) [3]: 97%
- Population Pyknosed Nuclei (%) [3]: 9%
- Population Tubulin-Different-Phenotype (%) [3]: 3%
- Total Cell Count [3]: 206
- Population Apoptotic (%) [4]: 100%
- Population Fragmented Nuclei (%) [4]: 21%
- Population Healthy Nuclei (%) [4]: 69%
- Population Hoechst High Intensity Objects (%) [4]: 3%
- Population Membrane Permeable-Phenotype (%) [4]: 6%
- Population Mitochondria Different-Phenotype (%) [4]: 9%
- Population Mitotic Cells (%) [4]: 0%
- Population Normal (%) [4]: 96%
- Population Pyknosed Nuclei (%) [4]: 8%
- Total Cell Count [4]: 96
- Population Apoptotic (%) [5]: 83%
- Population Fragmented Nuclei (%) [5]: 24%
- Population Healthy Nuclei (%) [5]: 68%
- Population Hoechst High Intensity Objects (%) [5]: 3%
- Population Membrane Permeable-Phenotype (%) [5]: 5%
- Population Mitochondria Different-Phenotype (%) [5]: 3%
- Population Mitotic Cells (%) [5]: 16%
- Population Normal (%) [5]: 96%
- Population Pyknosed Nuclei (%) [5]: 7%
- Population Tubulin-Different-Phenotype (%) [5]: 4%
- Total Cell Count [5]: 261
- Population Apoptotic (%) [6]: 87%
- Population Fragmented Nuclei (%) [6]: 13%
- Population Healthy Nuclei (%) [6]: 74%
- Population Hoechst High Intensity Objects (%) [6]: 2%
- Population Membrane Permeable-Phenotype (%) [6]: 8%
- Population Mitotic Cells (%) [6]: 12%
- Population Normal (%) [6]: 97%
- Population Pyknosed Nuclei (%) [6]: 11%
- Total Cell Count [6]: 138
- Population Apoptotic (%) [7]: 89%
- Population Fragmented Nuclei (%) [7]: 27%
- Population Healthy Nuclei (%) [7]: 64%
- Population Hoechst High Intensity Objects (%) [7]: 2%
- Population Membrane Permeable-Phenotype (%) [7]: 7%
- Population Mitochondria Different-Phenotype (%) [7]: 0%
- Population Mitotic Cells (%) [7]: 10%
- Population Normal (%) [7]: 97%
- Population Pyknosed Nuclei (%) [7]: 8%
- Population Tubulin-Different-Phenotype (%) [7]: 0%
- Total Cell Count [7]: 234
- Population Apoptotic (%) [8]: 100%
- Population Fragmented Nuclei (%) [8]: 21%
- Population Healthy Nuclei (%) [8]: 71%
- Population Hoechst High Intensity Objects (%) [8]: 4%
- Population Membrane Permeable-Phenotype (%) [8]: 3%
- Population Mitochondria Different-Phenotype (%) [8]: 3%
- Population Mitotic Cells (%) [8]: 0%
- Population Normal (%) [8]: 95%
- Population Pyknosed Nuclei (%) [8]: 6%
- Total Cell Count [8]: 120
- Population Apoptotic (%) [9]: 86%
- Population Fragmented Nuclei (%) [9]: 20%
- Population Healthy Nuclei (%) [9]: 69%
- Population Hoechst High Intensity Objects (%) [9]: 1%
- Population Membrane Permeable-Phenotype (%) [9]: 3%
- Population Mitochondria Different-Phenotype (%) [9]: 1%
- Population Mitotic Cells (%) [9]: 13%
- Population Normal (%) [9]: 98%
- Population Pyknosed Nuclei (%) [9]: 10%
- Population Tubulin-Different-Phenotype (%) [9]: 2%
- Total Cell Count [9]: 364
- Population Apoptotic (%) [10]: 92%
- Population Fragmented Nuclei (%) [10]: 17%
- Population Hoechst High Intensity Objects (%) [10]: 2%
- Population Membrane Permeable-Phenotype (%) [10]: 8%
- Population Mitochondria Different-Phenotype (%) [10]: 4%
- Population Mitotic Cells (%) [10]: 8%
- Population Normal (%) [10]: 97%
- Population Pyknosed Nuclei (%) [10]: 13%
- Population Tubulin-Different-Phenotype (%) [10]: 3%
- Total Cell Count [10]: 196
- Population Apoptotic (%) [11]: 77%
- Population Fragmented Nuclei (%) [11]: 24%
- Population Healthy Nuclei (%) [11]: 62%
- Population Hoechst High Intensity Objects (%) [11]: 2%
- Population Membrane Permeable-Phenotype (%) [11]: 4%
- Population Mitochondria Different-Phenotype (%) [11]: 1%
- Population Mitotic Cells (%) [11]: 22%
- Population Normal (%) [11]: 97%
- Population Pyknosed Nuclei (%) [11]: 12%
- Population Tubulin-Different-Phenotype (%) [11]: 3%
- Total Cell Count [11]: 322
- Population Apoptotic (%) [12]: 100%
- Population Fragmented Nuclei (%) [12]: 19%
- Population Healthy Nuclei (%) [12]: 73%
- Population Hoechst High Intensity Objects (%) [12]: 3%
- Population Membrane Permeable-Phenotype (%) [12]: 5%
- Population Mitochondria Different-Phenotype (%) [12]: 3%
- Population Mitotic Cells (%) [12]: 0%
- Population Normal (%) [12]: 96%
- Population Pyknosed Nuclei (%) [12]: 6%
- Population Tubulin-Different-Phenotype (%) [12]: 0%
- Total Cell Count [12]: 165

SMILES: Cc1ccccc1C(=O)Nc1ccc(C(=O)N2CCCC(N(C)C)c3ccccc32)cc1.Cl (stereo unspecified)
- Population Apoptotic (%) [1]: 91%
- Population Fragmented Nuclei (%) [1]: 20%
- Population Healthy Nuclei (%) [1]: 70%
- Population Hoechst High Intensity Objects (%) [1]: 1%
- Population Membrane Permeable-Phenotype (%) [1]: 5%
- Population Mitochondria Different-Phenotype (%) [1]: 3%
- Population Mitotic Cells (%) [1]: 8%
- Population Normal (%) [1]: 98%
- Population Pyknosed Nuclei (%) [1]: 8%
- Population Tubulin-Different-Phenotype (%) [1]: 4%
- Total Cell Count [1]: 282
- Population Apoptotic (%) [2]: 77%
- Population Fragmented Nuclei (%) [2]: 14%
- Population Healthy Nuclei (%) [2]: 79%
- Population Membrane Permeable-Phenotype (%) [2]: 4%
- Population Mitochondria Different-Phenotype (%) [2]: 5%
- Population Mitotic Cells (%) [2]: 22%
- Population Pyknosed Nuclei (%) [2]: 5%
- Population Tubulin-Different-Phenotype (%) [2]: 1%
- Total Cell Count [2]: 157
- Population Apoptotic (%) [3]: 59%
- Population Fragmented Nuclei (%) [3]: 18%
- Population Healthy Nuclei (%) [3]: 55%
- Population Hoechst High Intensity Objects (%) [3]: 4%
- Population Membrane Permeable-Phenotype (%) [3]: 14%
- Population Mitochondria Different-Phenotype (%) [3]: 11%
- Population Mitotic Cells (%) [3]: 40%
- Population Normal (%) [3]: 95%
- Population Pyknosed Nuclei (%) [3]: 25%
- Population Tubulin-Different-Phenotype (%) [3]: 8%
- Total Cell Count [3]: 213
- Population Apoptotic (%) [4]: 56%
- Population Healthy Nuclei (%) [4]: 62%
- Population Hoechst High Intensity Objects (%) [4]: 1%
- Population Membrane Permeable-Phenotype (%) [4]: 15%
- Population Mitochondria Different-Phenotype (%) [4]: 25%
- Population Mitotic Cells (%) [4]: 43%
- Population Normal (%) [4]: 98%
- Population Pyknosed Nuclei (%) [4]: 19%
- Population Tubulin-Different-Phenotype (%) [4]: 15%
- Total Cell Count [4]: 83
- Population Apoptotic (%) [5]: 88%
- Population Fragmented Nuclei (%) [5]: 18%
- Population Healthy Nuclei (%) [5]: 70%
- Population Hoechst High Intensity Objects (%) [5]: 0%
- Population Membrane Permeable-Phenotype (%) [5]: 6%
- Population Mitochondria Different-Phenotype (%) [5]: 3%
- Population Mitotic Cells (%) [5]: 11%
- Population Normal (%) [5]: 99%
- Population Pyknosed Nuclei (%) [5]: 10%
- Population Tubulin-Different-Phenotype (%) [5]: 4%
- Total Cell Count [5]: 333
- Population Apoptotic (%) [6]: 66%
- Population Fragmented Nuclei (%) [6]: 13%
- Population Healthy Nuclei (%) [6]: 77%
- Population Hoechst High Intensity Objects (%) [6]: 1%
- Population Membrane Permeable-Phenotype (%) [6]: 5%
- Population Mitochondria Different-Phenotype (%) [6]: 4%
- Population Mitotic Cells (%) [6]: 33%
- Population Normal (%) [6]: 98%
- Population Pyknosed Nuclei (%) [6]: 9%
- Population Tubulin-Different-Phenotype (%) [6]: 3%
- Total Cell Count [6]: 192
- Population Apoptotic (%) [7]: 71%
- Population Fragmented Nuclei (%) [7]: 16%
- Population Healthy Nuclei (%) [7]: 51%
- Population Hoechst High Intensity Objects (%) [7]: 4%
- Population Membrane Permeable-Phenotype (%) [7]: 16%
- Population Mitochondria Different-Phenotype (%) [7]: 14%
- Population Mitotic Cells (%) [7]: 28%
- Population Normal (%) [7]: 95%
- Population Pyknosed Nuclei (%) [7]: 31%
- Population Tubulin-Different-Phenotype (%) [7]: 6%
- Total Cell Count [7]: 211
- Population Apoptotic (%) [8]: 46%
- Population Fragmented Nuclei (%) [8]: 27%
- Population Healthy Nuclei (%) [8]: 53%
- Population Hoechst High Intensity Objects (%) [8]: 5%
- Population Membrane Permeable-Phenotype (%) [8]: 18%
- Population Mitochondria Different-Phenotype (%) [8]: 18%
- Population Mitotic Cells (%) [8]: 53%
- Population Normal (%) [8]: 94%
- Population Pyknosed Nuclei (%) [8]: 18%
- Population Tubulin-Different-Phenotype (%) [8]: 18%
- Total Cell Count [8]: 73
- Population Apoptotic (%) [9]: 85%
- Population Fragmented Nuclei (%) [9]: 14%
- Population Healthy Nuclei (%) [9]: 71%
- Population Hoechst High Intensity Objects (%) [9]: 1%
- Population Membrane Permeable-Phenotype (%) [9]: 5%
- Population Mitochondria Different-Phenotype (%) [9]: 3%
- Population Mitotic Cells (%) [9]: 14%
- Population Normal (%) [9]: 98%
- Population Pyknosed Nuclei (%) [9]: 13%
- Population Tubulin-Different-Phenotype (%) [9]: 3%
- Total Cell Count [9]: 414
- Population Apoptotic (%) [10]: 83%
- Population Fragmented Nuclei (%) [10]: 15%
- Population Healthy Nuclei (%) [10]: 72%
- Population Membrane Permeable-Phenotype (%) [10]: 7%
- Population Mitochondria Different-Phenotype (%) [10]: 5%
- Population Mitotic Cells (%) [10]: 16%
- Population Pyknosed Nuclei (%) [10]: 12%
- Population Tubulin-Different-Phenotype (%) [10]: 4%
- Total Cell Count [10]: 248
- Population Apoptotic (%) [11]: 71%
- Population Fragmented Nuclei (%) [11]: 28%
- Population Healthy Nuclei (%) [11]: 43%
- Population Hoechst High Intensity Objects (%) [11]: 8%
- Population Membrane Permeable-Phenotype (%) [11]: 17%
- Population Mitochondria Different-Phenotype (%) [11]: 8%
- Population Mitotic Cells (%) [11]: 28%
- Population Normal (%) [11]: 91%
- Population Pyknosed Nuclei (%) [11]: 28%
- Population Tubulin-Different-Phenotype (%) [11]: 7%
- Total Cell Count [11]: 206
- Population Apoptotic (%) [12]: 84%
- Population Healthy Nuclei (%) [12]: 42%
- Population Membrane Permeable-Phenotype (%) [12]: 11%
- Population Mitochondria Different-Phenotype (%) [12]: 30%
- Population Mitotic Cells (%) [12]: 16%
- Population Pyknosed Nuclei (%) [12]: 29%
- Population Tubulin-Different-Phenotype (%) [12]: 13%
- Total Cell Count [12]: 93
